Assays:
Cavia porcellus = experiment: The compound was tested in vivo for the inhibition of IgG1-mediated bronchoconstriction in guinea pig at 0.03 mg/kg administered perorally; format: functional; conditions: route oral; for ED50: read-out: ID50 (the source's name)
Summary of the method: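 Male Hartley guinea pigs, 8–12 per group, were passively sensitized ip with 1 mL IgG-like anti-ovalbumin antiserum. After 24 h they were urethane-anesthetized, ventilated and given gallamine. Compound was given orally 1 h before ovalbumin challenge (5 mg/kg iv). Konzett–Rössler overflow was read as % inhibition versus controls at 5 min after challenge.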

Histamine H1 receptor [1] = target: T1, Histamine H1 receptor (Cavia porcellus, UniProt P31389); experiment: Binding affinity for histamine H1 receptor from guinea pig cerebellum, using [3H]pyrilamine as radioligand at 0.1 uM; format: tissue-based
Summary of the method: (§1)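 Male Hartley guinea-pig cerebellum membranes (washed twice, 35000–35500g) in 50 mM Na/K phosphate, pH 7.5. Tissue (10 mg wet weight) was incubated with 3.8 nM [3H]pyrilamine and 0.1 μM drug for 30 min at 25 °C. Nonspecific binding was set with 1 μM astemizole. Bound ligand was collected by GF/C filtration with three ice-cold washes and counted by liquid scintillation.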

[2] = target: T2, Muscarinic acetylcholine receptor M1 (Rattus norvegicus) (UniProt P08482); experiment: Binding affinity for Muscarinic acetylcholine receptor M1 from rat striatum, using [3H]quinuclidinyl benzilate as radioligand at 10 uM.
T2 sequence (whole entry): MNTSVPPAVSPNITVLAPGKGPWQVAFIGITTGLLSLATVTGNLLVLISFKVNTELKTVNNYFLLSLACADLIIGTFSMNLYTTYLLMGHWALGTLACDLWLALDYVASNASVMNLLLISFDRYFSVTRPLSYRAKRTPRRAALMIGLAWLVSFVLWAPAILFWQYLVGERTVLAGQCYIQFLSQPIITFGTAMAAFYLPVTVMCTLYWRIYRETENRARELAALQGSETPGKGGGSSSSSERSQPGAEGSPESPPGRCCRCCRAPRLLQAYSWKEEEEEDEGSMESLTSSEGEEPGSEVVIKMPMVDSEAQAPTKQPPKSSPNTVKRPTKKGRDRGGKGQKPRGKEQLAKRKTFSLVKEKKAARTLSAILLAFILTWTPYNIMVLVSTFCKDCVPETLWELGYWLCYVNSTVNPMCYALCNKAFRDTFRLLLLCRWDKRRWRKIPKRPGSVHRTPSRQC
Summary of the method: (§2)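 Rat striatum was homogenized in water and diluted to 200 volumes in 50 mM Na/K phosphate, pH 7.4. Nonspecific binding was defined with 1 μM unlabeled dexetimide. Bound ligand was collected by GF/B filtration with three ice-cold buffer washes and counted by scintillation.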

Rattus norvegicus [3] = experiment: The compound was tested in vivo for inhibitory effect on 48-h homologous passive cutaneous anaphylaxis (PCA) in rats administered perorally; format: functional; conditions: po
Summary of the method: (§3)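 Male Wistar rats, three per group, received intradermal anti-ovalbumin rat IgE serum (0.05 mL, 1:8 in saline) at two dorsal sites. After 48 h they were challenged iv with 1 mg ovalbumin plus 5 mg Evans blue. Compound was given orally 1 h before challenge. […] ED50 came from responders (>50% inhibition).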

[4] = target: Histamine H1 receptor (Cavia porcellus) (UniProt P31389); experiment: (§4) The compound was tested in vitro for binding affinity against histamine H1 receptor from guinea pig cerebellum, using [3H]pyrilamine as radioligand at 0.1 uM; format: tissue-based; summary of the method: as §1
[5] = target: T2, Muscarinic acetylcholine receptor M1 (Rattus norvegicus); experiment: The compound was tested in vitro for binding affinity against muscarinic acetylcholine Muscarinic acetylcholine receptor M1 from rat striatum, using [3H]quinuclidinyl benzilate as radioligand at 10 uM.
Summary of the method: as §2, with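 “7.4. Tissue (5 mg wet weight) was incubated with 1.26 nM [3H]quinuclidinyl benzilate for 60 min at 37 °C.” for “7.4.”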

Rattus norvegicus [6] = experiment: The compound at 1 mg/kg was tested in vivo for inhibitory effect on 48-h homologous passive cutaneous anaphylaxis (PCA) in rats administered perorally
Rattus norvegicus [7] = experiment: The compound at 1 uM was tested in vivo for inhibitory effect on 48-h homologous passive cutaneous anaphylaxis (PCA) in rats administered perorally; format: functional; conditions: in the assay text read “at 1 mg/kg” for “at 1 uM”; summary of the method: as §3
Rattus norvegicus [8] = experiment: The compound at 10 uM was tested in vivo for inhibitory effect on 48-h homologous passive cutaneous anaphylaxis (PCA) in rats administered perorally; format: functional; conditions: in the assay text read “at 10 mg/kg” for “at 10 uM”; summary of the method: as §3
Histamine H1 receptor [9] = target: T1, Histamine H1 receptor; experiment: as §4; format: tissue-based
Summary of the method: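 Male Hartley guinea-pig cerebellum membranes (washed twice, 35000–35500g) in 50 mM Na/K phosphate, pH 7.5. Nonspecific binding was set with 1 μM astemizole. Bound ligand was collected by GF/C filtration with three ice-cold washes and counted by liquid scintillation.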

[10] = target: T2, Muscarinic acetylcholine receptor M1 (Rattus norvegicus); experiment: The compound was tested in vitro for binding affinity Muscarinic acetylcholine receptor M1 from rat striatum, using [3H]quinuclidinyl benzilate as radioligand at 10 uM.
Summary of the method: as §2, with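 “7.4. Tissue (5 mg wet weight) was incubated with 1.26 nM [3H]quinuclidinyl benzilate for 60 min at 37 °C.” for “7.4.”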

Histamine H1 receptor (Cavia porcellus), sequence (P31389 whole entry): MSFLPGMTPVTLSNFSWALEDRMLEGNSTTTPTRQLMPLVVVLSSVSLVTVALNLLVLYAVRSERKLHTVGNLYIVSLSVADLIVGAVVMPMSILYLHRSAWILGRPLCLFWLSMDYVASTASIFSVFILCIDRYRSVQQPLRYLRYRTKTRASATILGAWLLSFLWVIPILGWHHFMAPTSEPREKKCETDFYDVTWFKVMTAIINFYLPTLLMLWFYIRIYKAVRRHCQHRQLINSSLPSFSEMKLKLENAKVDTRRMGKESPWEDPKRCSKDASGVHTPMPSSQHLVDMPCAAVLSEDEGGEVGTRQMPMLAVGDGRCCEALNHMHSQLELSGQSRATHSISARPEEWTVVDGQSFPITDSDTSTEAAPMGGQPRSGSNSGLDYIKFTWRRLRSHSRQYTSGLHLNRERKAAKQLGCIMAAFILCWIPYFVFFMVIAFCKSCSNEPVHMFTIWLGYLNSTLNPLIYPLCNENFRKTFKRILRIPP
T1 sequence (P31389 whole entry): as above

| SMILES | Ki (Histamine H1 receptor [1]) [nM] | inhibition [2] [%] | ED50 (Cavia porcellus) [mg/kg] | ED50 (Rattus norvegicus [3]) [mg/kg] | inhibition in vivo at 0.03 mg/kg (Cavia porcellus) [%] | other results |
| --- | --- | --- | --- | --- | --- | --- |
| CN1CCN(C/C=C2\c3ccccc3COc3ccc(C(=O)O)cc32)CC1.O=C(O)/C=C/C(=O)O |  |  |  |  |  | inhibition [4]: 0%; inhibition [5]: 2%; Inhibition (Rattus norvegicus [6]): 10% |
| CN(C)CCC/C=C1/c2ccccc2COc2ccc(CC(=O)O)cc21 | 4.6 | 2 |  |  | 60 | Inhibition (Rattus norvegicus [7]): 55% |
| CN(C)CCSC1c2ccccc2COc2ccc(C(=O)O)cc21.Cl (configuration not stated) | 14 |  | 0.029 | 0.92 |  | inhibition [5]: 7% |
| O=C(O)/C=C/C(=O)O.O=C(O)c1ccc2c(c1)/C(=C\CCN1CCCC1)c1ccccc1CO2 | 5 | 3 |  |  | 8.7 | Inhibition (Rattus norvegicus [8]): 53% |
| CN(C)C/C=C1\c2ccccc2COc2ccc(CC(=O)O)cc21 |  |  | 0.018 | 0.077 |  | inhibition [10]: 1%; Ki (Histamine H1 receptor [9]): 11 nM |
| CN(C)C/C=C1\c2ccccc2COc2ccc(C(=O)O)cc21.O=C(O)/C=C/C(=O)O | 12 | -2 |  |  | 28 | Inhibition (Rattus norvegicus [6]): 19% |
| CN(C)CC/C=C(/c1ccccc1)c1cccc(C(=O)O)c1 |  | 4 |  |  |  | inhibition [4]: 10% |
| CN1CCN(C/C=C2\c3ccccc3COc3ccc(CC(=O)O)cc32)CC1.O=C(O)/C=C/C(=O)O |  |  |  |  |  | inhibition [4]: 29%; inhibition [5]: 3%; Inhibition (Rattus norvegicus [7]): 44% |
| CN(C)CC/C=C1/c2ccccc2COc2ccc(CCC(=O)O)cc21 |  |  | 0.015 | 0.32 |  | inhibition [10]: 2%; Ki (Histamine H1 receptor [9]): 15 nM |
| CN(C)CC/C=C1/c2ccccc2COc2ccc(CCO)cc21 |  | 80 |  | 0.12 |  | Ki (Histamine H1 receptor [9]): 0.63 nM |
| CC(C)O.O=C(O)c1ccc2c(c1)/C(=C\CCN1CCOCC1)c1ccccc1CO2 |  |  |  |  | -1 | inhibition [4]: 24%; inhibition [5]: -2%; Inhibition (Rattus norvegicus [7]): 74% |
| Cc1ccc2c(c1)/C(=C/CCN(C)C)c1ccccc1CO2.O=C(O)/C=C/C(=O)O | 0.13 |  |  |  |  | Inhibition (Rattus norvegicus [7]): 20% |
| CN(C)CC/C=C1/c2ccccc2COc2ccc(/C=C/C(=O)O)cc21.O=C(O)/C=C/C(=O)O | 29 | -1 |  | 1 | 1.1 |  |
| O=C(O)c1ccc2c(c1)/C(=C\CCN1CCSCC1)c1ccccc1CO2 | 7.6 | 27 |  |  | 27 | Inhibition (Rattus norvegicus [7]): 60% |
| CN1CCC(=C2c3ccccc3CC(=O)c3sccc32)CC1 [KETOTIFEN] |  | 55 | 0.009 | 4.8 |  |  |
| O=C(O)/C=C/C(=O)O.O=C(O)c1ccc2c(c1)/C(=C/CN1CCSCC1)c1ccccc1CO2 |  |  |  |  |  | inhibition [4]: 30%; inhibition [5]: 3%; Inhibition (Rattus norvegicus [8]): 24% |
| O=C(O)/C=C/C(=O)O.O=C(O)c1ccc2c(c1)/C(=C/CN1CCOCC1)c1ccccc1CO2 |  |  |  |  |  | inhibition [4]: 19%; inhibition [5]: 2%; Inhibition (Rattus norvegicus [6]): 12% |
| CCN(CC)CC/C=C1/c2ccccc2COc2ccc(C(=O)O)cc21.O=C(O)/C=C/C(=O)O | 10 | 3 |  | 0.12 | 19 |  |

Continued, in another order:

| Ki (Histamine H1 receptor [1]) [nM] | inhibition [2] [%] | SMILES | ED50 (Cavia porcellus) [mg/kg] | ED50 (Rattus norvegicus [3]) [mg/kg] | inhibition in vivo at 0.03 mg/kg (Cavia porcellus) [%] | other results |
| --- | --- | --- | --- | --- | --- | --- |
| 16 | 3 | CN(C)CC/C=C1/c2ccccc2COc2ccc(CC(=O)O)cc21.Cl [OLOPATADINE HYDROCHLORIDE] | 0.03 | 0.049 |  |  |
|  | 2 | CN(C)CCC/C=C1/c2ccccc2COc2ccc(C(=O)O)cc21 |  | 1.2 | 11 | Ki (Histamine H1 receptor [9]): 5.8 nM |
| 6.3 | 12 | CN(C)CCC/C=C1\c2ccccc2COc2ccc(C(=O)O)cc21 |  | 1.2 | 1.4 |  |
| 4.2 | 5 | CN(C)CC/C=C1\c2ccccc2COc2ccc(C(=O)O)cc21.O=C(O)/C=C/C(=O)O | 0.021 | 0.74 |  |  |
| 0.48 | 72 | CN(C)CC/C=C1\c2ccccc2COc2ccc(CCO)cc21 | 0.0059 | 0.14 |  |  |
| 24 | -1 | CN(C)CC/C=C1/c2ccccc2COc2cc(C(=O)O)ccc21 |  |  |  | Inhibition (Rattus norvegicus [6]): 19% |
| 20 | 1 | CN(C)CC/C=C1/c2ccccc2COc2ccc(C(=O)O)cc21 | 0.053 | 0.25 |  |  |
| 5.2 | -1 | CN(C)CC/C=C1\c2ccccc2COc2ccc(CC(=O)O)cc21 | 0.0041 | 0.021 |  |  |
| 4.2 | 5 | CN(C)CC/C=C1\c2ccccc2COc2ccc(CCC(=O)O)cc21 | 0.0064 | 0.26 |  |  |

— ChEMBL document CHEMBL1126065, “Synthesis and antiallergic activity of 11-(aminoalkylidene)-6,11-dihydrodibenz[b,e]oxepin derivatives” (J Med Chem, 1992)
